# MBD2 inh – blocks human MBD2 binding to methylated DNA; Q9UBB5; TR-FRET, MBD2 binding to methylated oligonucleotide; inhibition, % at 4.4 µM; 370,000 compounds, 0.31% hits; in the data active = inhibition above about 13%
# PRMT1 FP inh – blocks human protein arginine methyltransferase 1. AID 652257. 370,000 compounds, 1.3% hits. inhibition, % at 2.79 µM. recombinant PRMT1, activity-based probe fluorescence polarization;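 active = inhibition above about 21% made by adding two undisclosed values, limit read from the data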
# Target sequence (Q99873 whole entry, looked up): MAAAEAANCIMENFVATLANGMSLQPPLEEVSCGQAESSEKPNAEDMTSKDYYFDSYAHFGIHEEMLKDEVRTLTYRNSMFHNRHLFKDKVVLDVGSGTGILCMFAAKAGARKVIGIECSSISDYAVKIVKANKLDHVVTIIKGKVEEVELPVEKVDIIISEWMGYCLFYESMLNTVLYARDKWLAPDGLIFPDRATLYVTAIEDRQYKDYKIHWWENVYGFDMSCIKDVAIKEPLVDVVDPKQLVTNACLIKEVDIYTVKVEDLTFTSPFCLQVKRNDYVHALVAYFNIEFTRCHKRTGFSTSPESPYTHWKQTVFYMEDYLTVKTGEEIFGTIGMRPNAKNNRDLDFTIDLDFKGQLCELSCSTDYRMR
# UHRF1 MBD2 ctr – blocks human UHRF1 binding to methylated DNA. AID 687016. Q96T88. UHRF1 binding to methylated oligo, TR-FRET. inhibition, % at 4.4 µM. 370,000 compounds, 0.75% hits; in the data active = inhibition above about 21%;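 note: UHRF1 SRA domain binding a hemimethylated CpG hairpin DNA probe; 0% = median of test compound wells and 100% = reference inhibitor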
# LEDGF integ inh – blocks HIV-1 LEDGF/p75-dependent DNA integration. TR-FRET IN-LEDGF/p75 DNA integration, Eu/Cy5. inhibition, % at 3.7 µM. 370,000 compounds, 0.64% hits;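 active = inhibition above the screen-wide mean plus 3 SD, cut at about 13% in these data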;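 note: signal is the Cy5 over europium emission ratio at 671 and 618 nm; 0% = plate median of compound wells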
# TDP2 absorb – blocks human TDP2 phosphodiesterase activity. 370,000 compounds, 0.34% hits. O95551. inhibition, % at 12.8 µM. recombinant TDP2, T5PNP hydrolysis, p-nitrophenol absorbance 415 nm;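 active = inhibition above the mean of all tested compounds plus 3 SD, set per campaign, cut at about 25% in these data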;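 note: 0% = DMSO with enzyme and 100% = buffer with substrate but no TDP2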
#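 Test system: Human TDP2 enzyme | Reagent: 5 mM T5PNP | Compound dosing: 12.8 µM single point, 1% DMSO | Incubation: Enzyme reaction with compound for 2 h at 37 °C | Technique: p-Nitrophenol epi absorbance | Read-out: % inhibition relative to enzyme-containing and enzyme-free wells | Benchmarks: High control without enzyme, low control DMSO plus TDP2 | Replicates: Singlicate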
# SIAE primary – blocks human sialic acid acetylesterase; Q9HAT2; AID 1053197; inhibition, % at 9.66 µM; SIAE FP-Rh probe binding, fluorescence polarization; 370,000 compounds, 0.69% hits;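 active = inhibition above a cutoff: mean of compounds within the control limits plus 3 SD of those, cut at about 17% in these data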;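 note: 0% = plate median of compound wells and 100% = probe without SIAE protein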
# IN multimer up – activates HIV-1 integrase multimerization in LEDGF counter-screen; shares compounds with LEDGF integ inh; TR-FRET HIV-1 integrase multimerization, biochemical; activation, % at 7.7 µM; 2,000 compounds, 17% hits; in the data active = activation above about 8.9%
# TRFRET interf – counter-screen for LEDGF/p75 integration inhibitors: TR-FRET optical interference. shares compounds with LEDGF integ inh. TR-FRET optical interference counterscreen, HIV-1 IN multimerization. inhibition, % at 7.7 µM. 2,000 tested, under 10 active;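 active = inhibition above the mean over all tested compounds plus 3 SD, which no compound reached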;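 note: 0% = integrase with antibodies and DMSO and 100% = antibodies without integrase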
# IN-LEDGF confirm – confirmation of HIV-1 LEDGF/p75-dependent integration inhibitors. shares compounds with LEDGF integ inh. TR-FRET LEDGF/p75-dependent HIV-1 integration, biochemical. inhibition, % at 3.7 µM. 2,000 compounds, 36% hits. AID 1053136; in the data active = inhibition above about 14%
# Numbers without * were called inactive; . = not tested or not shown. Sampled rows, rich in hits. Any-hit rate of the full collection: about 3.3%.
SMILES,MBD2 inh,PRMT1 FP inh,UHRF1 MBD2 ctr,LEDGF integ inh,TDP2 absorb,SIAE primary,IN multimer up,TRFRET interf,IN-LEDGF confirm
COc1cc(F)cc(C2=CC(=O)C[C@H](c3ccc(F)cc3)C2)c1,-2.3,-2.2,-2.1,59.3*,-4.1,0.6,0.2,-0.9,-3.6
CC(=O)Nc1ccc2c(COC(=O)CC3Sc4ccccc4NC3=O)cc(=O)oc2c1 (stereo not drawn),6.3,5.9,15.5,13.9*,8.7,-3.6,21.1*,-106.6,13.8*
O=C(O)c1cc(Cl)ccc1-c1ccc(/C=C/c2cc(C(F)(F)F)[nH]c(=O)n2)o1,1.1,2.5,3.0,17.3*,0.3,-4.8,-1.2,6.1,11.2
CC1=C(n2nnc([N+](=O)[O-])n2)C(c2cccnc2)C(C#N)=C(N)O1 (stereo not drawn),-1.7,0.3,2.3,30.1*,13.3,4.1,2.4,-8.6,-1.7
CCCCNC(=O)C1CCCN1C(=O)Nc1ccc2c(c1)OCO2 (stereo not drawn),-0.8,2.0,1.6,0.4,1.8,0.0,.,.,.
C=C(C)C(=O)Nc1cccc(C2=NOC3(C2)C[C@@H](C(N)=O)N(C(=O)[C@H]2CCC(=O)N2)C3)c1 (stereo partly drawn),10.8,0.2,15.8,28.0*,-2.5,-4.7,4.9,-24.6,24.0*
COc1cccc(C(=O)Nc2nc(-c3ccccc3)c(-c3ccccc3)o2)c1,-1.7,-0.7,-1.4,13.9*,-2.1,-16.8,0.4,-2.1,18.7*
O=Cc1ccc(-c2c(-c3ccccc3)oc3c2C(OCCCCO)CCC3)o1 (stereo not drawn),-1.2,11.7,2.0,30.1*,-1.7,4.2,0.1,-0.3,6.1
O=C(CSc1nnc(-c2ccccc2F)n1C1CCCCC1)Nc1cc(C(=O)O)ccc1Cl,-9.3,2.7,-1.0,0.9,-11.4,5.2,.,.,.
Cc1onc(-c2c(Cl)cccc2Cl)c1-c1nc2cc(Cl)ccc2c(=O)o1,8.2,0.6,0.2,80.9*,7.6,-9.4,-1.5,7.7,-1.8
O=C(Sc1cccc2cccnc12)c1ccccc1Br,-14.1,14.9,-21.3,-9.8,-1.5,2.5,.,.,.
O=C1CC(N2CCN(c3ccc(Cl)cc3)CC2)C(=O)N1c1ccc(F)cc1 (stereo not drawn),3.1,2.9,0.9,-6.7,-2.3,2.8,.,.,.
Cc1cc(NC(=O)CCCS(=O)(=O)c2nc(-c3cccs3)cc(C(F)(F)F)n2)no1,-2.9,2.4,-0.1,18.5*,1.0,-2.9,-0.9,4.8,2.0
CN(C)Cc1cc(O)c(CN(C)C)cc1O,-1.2,9.2,15.1,23.9*,13.8,8.2,4.8,-17.3,29.7*
C=CCn1c(C)cc(C(=O)Cn2ncc(Cl)c(Cl)c2=O)c1C,7.2,7.2,19.9,25.8*,0.1,8.2,25.7*,-92.4,38.8*
CC(=O)Nc1ccc(S(=O)(=O)N(C)CC(=O)OCC(=O)N2CCCCC2)cc1,-3.0,-0.5,1.2,0.9,7.9,-4.3,.,.,.
Cc1oc(C)c2c(=O)ccc3c(c12)OC(N)=C(C#N)C3c1ccccc1 (stereo not drawn),-1.1,22.2*,5.6,15.0*,-16.9,6.4,-2.0,7.1,7.7
O=C1C(=Cc2ccco2)C(=O)c2ccccc21,-2.4,34.8*,-0.2,14.5*,-1.5,2.6,-1.8,8.8,11.1
O=C(CCn1nnc2ccccc21)N1CCN(c2ccc(F)cc2)CC1,-3.1,-2.6,0.5,-2.2,4.7,3.3,.,.,.
CCOc1cc(CNc2ccc(N3CCOCC3)cc2)cc(Br)c1OCC,-6.6,2.1,-1.2,14.7*,16.0,10.6,1.6,-8.1,-3.5
N#Cc1ccsc1NC(=O)CN1CCN(S(=O)(=O)c2ccccc2C(F)(F)F)CC1,0.8,2.5,-0.9,79.4*,0.0,1.4,1.5,-7.4,1.7
Cc1ccc(CNC(=O)CC(C)S(=O)(=O)c2ccc3c(c2)NC(=O)CO3)cc1 (stereo not drawn),0.9,6.5,0.1,-10.7,-8.4,2.1,.,.,.
COC(=O)[C@H](C(C)C)N(CCc1cn(Cc2ccccc2)nn1)S(=O)(=O)c1ccccc1Br,-0.5,0.7,-1.7,0.9,-6.5,-4.8,.,.,.
N#Cc1c(C(F)(F)F)cc(-c2ccco2)nc1SCc1ccncc1,-1.8,0.5,0.8,0.5,9.9,-4.7,.,.,.
COC(=O)[C@]12C[C@H](CC(=O)NCc3cccc(C(F)(F)F)c3)C(=O)N(CCC3=CCCCC3)C1=C[C@H](C(C)C)O[C@@H]2C1CC1,-2.3,-0.1,-1.2,8.2,-4.8,-3.7,.,.,.
SMILES,MBD2 inh,PRMT1 FP inh,UHRF1 MBD2 ctr,LEDGF integ inh,TDP2 absorb,SIAE primary,IN multimer up,TRFRET interf,IN-LEDGF confirm
O=[N+]([O-])c1ccc(/C=[N+](\[O-])[C@@H]2CCCC[C@@H]2/[N+]([O-])=C/c2ccc([N+](=O)[O-])o2)o1,-3.5,11.2,-0.6,18.6*,5.3,0.4,-0.5,1.9,33.6*
CCC1=NN2C(=N)/C(=C/c3c(C)nn(-c4ccccc4)c3Cl)C(=O)N=C2S1,7.0,7.8,0.4,-2.3,1.4,1.6,.,.,.
CCOc1ccccc1C=C1CCc2ccccc2C1=O,-1.1,-2.6,-0.6,0.6,-8.2,-7.0,.,.,.
c1ccc(Cc2c(C3CCCCC3)nc3c4ccccc4ccn23)cc1,5.9,4.8,20.0,-0.7,-1.2,1.1,.,.,.
O=C(Nc1ccccc1C(=O)N1CCN(c2cccc(Cl)c2)CC1)C1=CSCCO1,-0.6,-1.0,-0.7,81.1*,6.9,-5.5,-1.4,7.2,-0.2
CC(/C=N/NC(=O)Cc1cccn1C)=C\c1ccco1,8.9,4.7,21.1*,37.2*,4.3,5.8,0.9,-4.8,6.0
Cc1ccc(NC(=O)CN2C(=O)N/C(=C/c3ccco3)C2=O)cc1,10.7,17.4,34.1*,21.3*,3.8,10.8,13.8*,-69.4,26.0*
O=C(CSc1nccc(=O)[nH]1)N1N=C2/C(=C/c3ccco3)CCCC2C1c1ccco1 (stereo not drawn),9.8,12.7,13.8,37.5*,-4.3,15.9,1.7,-8.6,19.3*
C=CCn1c(SCC(=O)NCCCC(=O)OCC)nc2scc(-c3ccco3)c2c1=O,-6.8,3.8,-1.6,4.0,6.1,7.3,.,.,.
O=C(Nc1nnc(-c2ccco2)s1)C1CCCCC1,-1.1,-2.3,-1.6,-1.3,9.5,-1.6,.,.,.

# Screens from PubChem BioAssay.
